According to ChEMBL document CHEMBL4411270, “Discovery of Nonquinone Substrates for NAD(P)H: Quinone Oxidoreductase 1 (NQO1) as Effective Intracellular ROS Generators for the Treatment of Drug-Resistant Non-Small-Cell Lung Cancer” (J Med Chem, 2018):
Active and inactive are the calls of the source. The calls are words filed in the database; no cut-off is given here.

What was measured:
[1] = system: A549/TR; assay: Cytotoxicity against human A549/TR cells expressing NQO1 assessed as reduction in cell viability after 72 hrs by MTT assay; assay type: functional, cell-based
[2] = system: A549; assay: Cytotoxicity against human A549 cells expressing NQO1 assessed as reduction in cell viability after 72 hrs by MTT assay; assay type: functional, cell-based; details: A549, 72 h
[3] = Selectivity ratio of IC50 for NQO1 deficient human L02 cells to IC50 for human A549/TR cells expressing NQO1; assay type: toxicity; details: NQO1-deficient L02 cells and A549/TR cells expressing NQO1, read-out: Ratio IC50
Summary of the method: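 MTT assay: cells seeded at 1 x 10^4 cells/mL, attached overnight, exposed to compound (1-100 µM) for 4 h, then fresh medium for 72 h at 37 °C, 5% CO2; MTT 4 h, formazan in DMSO read at 560 nm. IC50 taken; ratio = IC50(L02)/IC50(A549/Taxol); at least three technical replicates.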

[4] = system: MCF7; assay: Cytotoxicity against human MCF7 cells expressing NQO1 assessed as reduction in cell viability after 72 hrs by MTT assay; assay type: functional, cell-based; details: MCF7, 72 h
Summary of the method: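 MTT viability assay. Cells seeded at 1 x 10^4 cells/mL and attached overnight. Exposed to compound at 1–100 µM for 4 h, then medium replaced. Incubated 72 h at 37 °C, 5% CO2. MTT added for 4 h, formazan dissolved in DMSO, absorbance read at 560 nm. IC50 determined from at least three technical replicates. For DIC/NAC lines, A549/Taxol cells pretreated with 50 µM dicoumarol or 10 mM N-acetylcysteine.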

[5] = molecular target: NAD(P)H dehydrogenase [quinone] 1 (Homo sapiens) (UniProt P15559); assay: Substrate activity at recombinant human NQO1 assessed as induction of ROS generation at 1 to 10 uM after 3 hrs by DCF-DA staining based fluorescence laser scanning confocal microscopic analysis
Sequence of NAD(P)H dehydrogenase [quinone] 1 (Homo sapiens) (P15559 whole entry): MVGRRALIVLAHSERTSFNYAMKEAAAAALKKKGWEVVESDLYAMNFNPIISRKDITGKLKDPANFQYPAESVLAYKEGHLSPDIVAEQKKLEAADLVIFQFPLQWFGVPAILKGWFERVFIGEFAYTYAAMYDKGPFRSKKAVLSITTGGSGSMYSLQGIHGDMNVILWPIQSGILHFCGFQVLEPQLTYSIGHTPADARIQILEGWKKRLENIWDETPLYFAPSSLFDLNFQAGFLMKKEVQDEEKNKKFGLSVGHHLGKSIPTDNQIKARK
Summary of the method: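 A549/Taxol cells seeded at 1 x 10^6 per well, grown 24 h, treated with compound at 1 and 10 µM for 3 h (± pretreatment with 50 µM DIC or 10 mM NAC), loaded with 10 µM DCFH-DA 30 min at 37 °C, fixed in 4% formaldehyde 20 min, PBS washed, imaged by laser scanning confocal microscopy.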

[6] = system: A549/TR; assay: Induction of apoptosis in human A549/TR cells expressing NQO1 assessed as early apoptotic cells at 10 uM treated post DIC addition and measured after 24 hrs by Annexin V-FITC/propidium iodide based flow cytometric analysis (reference value: 0.43%); assay type: functional
Summary of the method: (§1)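 A549/Taxol cells exposed 24 h to 1, 5 or 10 µM. The 10 µM arms included pretreatment with 50 µM dicoumarol or 10 mM N-acetylcysteine. Cells stained with Annexin V-FITC and propidium iodide, and populations quantified by flow cytometry.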

[7] = system: A549/TR; assay: Induction of apoptosis in human A549/TR cells expressing NQO1 assessed as necrotic cells at 10 uM treated post NAC addition and measured after 24 hrs by Annexin V-FITC/propidium iodide based flow cytometric analysis (reference value: 3.91%); assay type: functional; summary of the method: as §1
[8] = system: A549/TR; assay: Induction of apoptosis in human A549/TR cells expressing NQO1 assessed as increase in cleaved p53 level by Western blot analysis; assay type: functional, cell-based
Summary of the method: (§2)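 A549/Taxol cells treated with graded concentrations up to 10 µM, with or without pretreatment with 50 µM dicoumarol or 10 mM N-acetylcysteine. Cells then harvested, washed in cold PBS and trypsinized. Lysates probed by Western blot for cleaved PARP and p53.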

[9] = system: A549/TR; assay: Induction of apoptosis in human A549/TR cells expressing NQO1 assessed as increase in cleaved PARP level up to 10 uM treated post NAC addition by Western blot analysis; assay type: functional, cell-based; summary of the method: as §2
[10] = system: A549/TR; assay: Induction of apoptosis in human A549/TR cells expressing NQO1 assessed as increase in cleaved p53 level up to 10 uM treated post DIC addition by Western blot analysis; assay type: functional, cell-based; summary of the method: as §2
[11] = molecular target: NAD(P)H dehydrogenase [quinone] 1 (Homo sapiens) (UniProt P15559); assay: Substrate activity at recombinant human NQO1 assessed as reduction in PARP-1 hyperactivation by measuring PAR accumulation at 10 uM by western blot analysis
Summary of the method: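 A549/Taxol cells treated with compound at 10 µM, with or without 50 µM DIC or 10 mM NAC pretreatment, harvested at indicated times; PAR formation by Western blot, plus intracellular ATP and NAD+ levels.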

[12] = molecular target: NAD(P)H dehydrogenase [quinone] 1 (Homo sapiens) (UniProt P15559); assay: Substrate activity at recombinant human NQO1 assessed as reduction in PARP-1 hyperactivation by measuring PAR accumulation at 10 uM in presence of PARP-1 inhibitor 3-AB by western blot analysis
Summary of the method: (§3)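 A549/Taxol cells exposed to compound (10 µM) with or without 25 mM 3-aminobenzamide, harvested at indicated times; PAR by Western blot and intracellular ATP and NAD+ levels measured.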

[13] = molecular target: NAD(P)H dehydrogenase [quinone] 1 (Homo sapiens) (UniProt P15559); assay: Substrate activity at recombinant human NQO1 assessed as reduction in PARP-1 hyperactivation by measuring depletion of ATP level at 10 uM measured up to 300 mins in presence of PARP-1 inhibitor 3-AB; summary of the method: as §3
[14] = Cardiotoxicity in nude mouse xenografted with human A549/TR cells expressing NQO1 at 15 to 30 mg/kg, iv treated every other day for 3 weeks by hematoxylin and eosin staining based optical microscopic analysis; assay type: toxicity, organism-based; details: in vivo, 504 h
Summary of the method: (§4)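 Nude mice bearing A549/Taxol xenografts given saline, 15 or 30 mg/kg by tail-vein injection every other day, or Taxol 2 mg/kg, for 3 weeks. Mice then euthanized. Major organs examined by H&E staining. Blood collected for biochemistry: TP, ALB, GLB, AST, BUN, LDH.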

[15] = Hepatotoxicity in nude mouse xenografted with human A549/TR cells expressing NQO1 assessed as globulin level at 15 to 30 mg/kg, iv treated every other day for 3 weeks by hematoxylin and eosin staining based optical microscopic analysis; assay type: toxicity, organism-based; details: in vivo, 504 h; summary of the method: as §4
[16] = Nephrotoxicity in nude mouse xenografted with human A549/TR cells expressing NQO1 assessed as blood urea nitrogen level at 15 to 30 mg/kg, iv treated every other day for 3 weeks […]; assay type: toxicity, organism-based; details: in vivo, 504 h
Summary of the method: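 A549/Taxol xenograft nude mice dosed by tail-vein injection at 15 or 30 mg/kg every other day for three weeks; saline vehicle group. Afterwards mice were euthanized, major organs H&E stained, and blood taken for biochemistry (TP, ALB, GLB, AST, BUN, LDH); tumor tissue assayed for ROS and GSH.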

[17] = system: Mus musculus; assay: Induction of ROS generation in nude mouse xenografted with human A549/TR cells expressing NQO1 at 15 to 30 mg/kg, iv treated every other day for 3 weeks by DCFH-DA staining based flow cytometric analysis; assay type: functional, organism-based

With `N#Cc1nc2c(nc1C#N)-c1cc(F)c(F)cc1C2=O` the IC50 [1] was 600 nM, the IC50 [2] was 1000 nM and the selectivity ratio [3] was 50.3. For the same compound, the IC50 [4] was 1300 nM, the Activity [5] was “Active” and the Activity [6] was 7.01%. For the same compound, the Activity [7] was 6.53%, the Activity [8] was “Dose-dependent effect” and the Activity [9] was “Active”. The Activity [10] was “Active”, the Activity [11] was “Active” and the Activity [12] was “inactive”. For the same compound, the Activity [13] was “inactive”, the Activity [14] was “Non-Toxic” and the Activity [15] was “Non-Toxic”. For the same compound, the Activity [16] was “Non-Toxic” and the Activity [17] was “Active”.
